Source: ChEMBL document CHEMBL5131563, “Accelerated Identification of Cell Active KRAS Inhibitory Macrocyclic Peptides using Mixture Libraries and Automated Ligand Identification System (ALIS) Technology” (J Med Chem, 2022)
Where a SMILES comes first, the peptide text is derived from it. Bridges are numbered along the chain shown (N, C = ends). [ ]: non-standard residue; d: D form. Ala(4-thiazolyl) = N[C@@H](Cc1cscn1)C(=O)O; Dip = N[C@H](C(=O)O)C(c1ccccc1)c1ccccc1; Ala(cPent) = N[C@@H](CC1CCCC1)C(=O)O; hPhe = N[C@@H](CCc1ccccc1)C(=O)O; Cha = N[C@@H](CC1CCCCC1)C(=O)O; hLeu = CC(C)CC[C@H](N)C(=O)O; Nle = CCCC[C@H](N)C(=O)O; Dab = NCC[C@H](N)C(=O)O; Nva = CCC[C@H](N)C(=O)O

Experiments:
GTPase KRas = GTPase KRas (Homo sapiens, UniProt P01116, G12D); assay: Inhibition of recombinant biotinylated KRAS G12D mutant (unknown origin) assessed as inhibition of SOS-catalyzed nucleotide exchange preincubated for 60 mins followed by addition of human SOS protein and unlabeled GTP and measured after 60 mins by TR-FRET analysis
GTPase KRas, sequence (P01116 whole entry G12D): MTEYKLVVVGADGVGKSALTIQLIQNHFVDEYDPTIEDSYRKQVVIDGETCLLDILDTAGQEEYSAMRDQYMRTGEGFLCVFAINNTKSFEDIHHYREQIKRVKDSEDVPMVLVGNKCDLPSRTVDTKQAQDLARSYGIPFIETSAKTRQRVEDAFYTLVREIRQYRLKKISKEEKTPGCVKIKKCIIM
How it was run: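 Biotinylated KRAS G12D was treated in EDTA buffer (1 h, RT), then loaded at 90 nM with 900 nM Bodipy-GDP and 15 nM Tb-streptavidin in Mg2+ buffer, HEPES pH 7.5 (6 h, RT). It was used at 1.5 nM assay solution with a 10-point, 3-fold DMSO compound series for 60 min at RT. A solution of 120 nM human SOS plus GTP was added for 60 min. The read-out was TR-FRET at 520/495 nm, normalized to DMSO and saturating-inhibitor controls, with a 4-parameter fit.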

[1] = Stability in human HeLa cell homogenate assessed as half life by LC-MS/MS analysis; assay type: ADME, cell-based
How it was run: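 HeLa cells suspended at 1 × 10^6 cells/mL, probe-sonicated on ice until homogeneous, stored frozen at –20 °C. Peptides incubated with homogenate (1 × 10^6 cells/mL equivalent); peptide loss over time quantified by LC-MS/MS to derive t1/2.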

## CC(=O)N[C@@H](CCCNC(=N)N)C(=O)N[C@@H](CCCNC(=N)N)C(=O)N[C@H]1CSSC[C@@H](C(=O)N[C@@H](CCCNC(=N)N)C(=O)N[C@@H](CCCNC(=N)N)C(N)=O)NC(=O)[C@H](C(C)C)NC(=O)[C@@H]2CCCN2C(=O)[C@H](CC(=O)O)NC(=O)[C@H](Cc2ccc(O)cc2)NC(=O)[C@H](CO)NC(=O)[C@H](CCC(C)C)NC(=O)[C@H](Cc2ccc(O)cc2)NC(=O)[C@H](CC(C)C)NC(=O)[C@@H]2CCCN2C1=O (Ac-RRCPLY[hLeu]SYDPVCRR-NH2; disulfide 3-13)
GTPase KRas
  IC50: > 11100 nM
[1]
  half-life: 28 min

## CC(=O)N[C@@H](CCCNC(=N)N)C(=O)N[C@@H](CCCNC(=N)N)C(=O)N[C@H]1CSSC[C@@H](C(=O)N[C@@H](CCCNC(=N)N)C(=O)N[C@@H](CCCNC(=N)N)C(N)=O)NC(=O)[C@H](C(C)C)NC(=O)[C@@H]2CCCN2C(=O)[C@H](CC(=O)O)NC(=O)[C@H](Cc2ccc(O)cc2)NC(=O)[C@H](CO)NC(=O)[C@H](CC2CCCC2)NC(=O)[C@H](CCc2ccccc2)NC(=O)[C@H](CC(C)C)NC(=O)[C@@H]2CCCN2C1=O (Ac-RRCPL[hPhe][Ala(cPent)]SYDPVCRR-NH2; disulfide 3-13)
GTPase KRas
  IC50: > 11100 nM
[1]
  half-life: 16 min

## CCC[C@@H]1NC(=O)[C@H](CCc2ccccc2)NC(=O)[C@H](CC(C)C)NC(=O)[C@@H]2CCCN2C(=O)[C@@H](NC(=O)[C@H](CCCNC(=N)N)NC(=O)[C@H](CCCNC(=N)N)NC(C)=O)CSSC[C@@H](C(=O)N[C@@H](CCCNC(=N)N)C(=O)N[C@@H](CCCNC(=N)N)C(N)=O)NC(=O)[C@H](C(C)C)NC(=O)[C@@H]2CCCN2C(=O)[C@H](CC(=O)O)NC(=O)[C@H](Cc2ccc(O)cc2)NC(=O)[C@H](CO)NC1=O (Ac-RRCPL[hPhe][Nva]SYDPVCRR-NH2; disulfide 3-13)
GTPase KRas
  IC50: > 11100 nM
[1]
  half-life: 15 min

## CC[C@H](C)[C@@H]1NC(=O)[C@H](CCc2ccccc2)NC(=O)[C@H](CC(C)C)NC(=O)[C@@H]2CCCN2C(=O)[C@@H](NC(=O)[C@H](CCCNC(=N)N)NC(=O)[C@H](CCCNC(=N)N)NC(C)=O)CSSC[C@@H](C(=O)N[C@@H](CCCNC(=N)N)C(=O)N[C@@H](CCCNC(=N)N)C(N)=O)NC(=O)[C@H](C(C)C)NC(=O)[C@@H]2CCCN2C(=O)[C@H](CC(=O)O)NC(=O)[C@H](Cc2ccc(O)cc2)NC(=O)[C@H](CO)NC1=O (Ac-RRCPL[hPhe]ISYDPVCRR-NH2; disulfide 3-13)
GTPase KRas
  IC50: 1390 nM
[1]
  half-life: 37 min

## CC[C@H](C)[C@@H]1NC(=O)[C@H](Cc2ccc(O)cc2)NC(=O)[C@H](CC(C)C)NC(=O)[C@@H]2CCCN2C(=O)[C@@H](NC(=O)[C@H](CCCNC(=N)N)NC(=O)[C@H](CCCNC(=N)N)NC(C)=O)CSSC[C@@H](C(=O)N[C@@H](CCCNC(=N)N)C(=O)N[C@@H](CCCNC(=N)N)C(N)=O)NC(=O)[C@H](C(C)C)NC(=O)[C@@H]2CCCN2C(=O)[C@H](CC(=O)O)NC(=O)[C@H](C(c2ccccc2)c2ccccc2)NC(=O)[C@H](CCN)NC1=O (Ac-RRCPLYI[Dab][Dip]DPVCRR-NH2; disulfide 3-13)
GTPase KRas
  IC50: > 11100 nM
[1]
  half-life: 34 min

## CCC[C@@H]1NC(=O)[C@H](Cc2ccc(O)cc2)NC(=O)[C@H](CC(C)C)NC(=O)[C@@H]2CCCN2C(=O)[C@@H](NC(=O)[C@H](CCCNC(=N)N)NC(=O)[C@H](CCCNC(=N)N)NC(C)=O)CSSC[C@@H](C(=O)N[C@@H](CCCNC(=N)N)C(=O)N[C@@H](CCCNC(=N)N)C(N)=O)NC(=O)[C@H](C(C)C)NC(=O)[C@@H]2CCCN2C(=O)[C@H](CC(=O)O)NC(=O)[C@H](Cc2ccc(O)cc2)NC(=O)[C@H](CO)NC1=O (Ac-RRCPLY[Nva]SYDPVCRR-NH2; disulfide 3-13)
GTPase KRas
  IC50: > 11100 nM
[1]
  half-life: 19 min

## CC[C@H](C)[C@@H]1NC(=O)[C@H](CC2CCCCC2)NC(=O)[C@H](CC(C)C)NC(=O)[C@@H]2CCCN2C(=O)[C@@H](NC(=O)[C@H](CCCNC(=N)N)NC(=O)[C@H](CCCNC(=N)N)NC(C)=O)CSSC[C@@H](C(=O)N[C@@H](CCCNC(=N)N)C(=O)N[C@@H](CCCNC(=N)N)C(N)=O)NC(=O)[C@H](C(C)C)NC(=O)[C@@H]2CCCN2C(=O)[C@H](CC(=O)O)NC(=O)[C@H](Cc2ccc(O)cc2)NC(=O)[C@H](CO)NC1=O (Ac-RRCPL[Cha]ISYDPVCRR-NH2; disulfide 3-13)
GTPase KRas
  IC50: 161 nM
[1]
  half-life: 21 min

## CCCC[C@@H]1NC(=O)[C@H]([C@@H](C)CC)NC(=O)[C@H](Cc2ccc(O)cc2)NC(=O)[C@H](CC(C)C)NC(=O)[C@@H]2CCCN2C(=O)[C@@H](NC(=O)[C@H](CCCNC(=N)N)NC(=O)[C@H](CCCNC(=N)N)NC(C)=O)CSSC[C@@H](C(=O)N[C@@H](CCCNC(=N)N)C(=O)N[C@@H](CCCNC(=N)N)C(N)=O)NC(=O)[C@H](C(C)C)NC(=O)[C@@H]2CCCN2C(=O)[C@H](CC(=O)O)NC(=O)[C@H](CC2CCCCC2)NC1=O (Ac-RRCPLYI[Nle][Cha]DPVCRR-NH2; disulfide 3-13)
GTPase KRas
  IC50: > 11100 nM
[1]
  half-life: 26 min

## CC[C@H](C)[C@@H]1NC(=O)[C@H](Cc2ccc(O)cc2)NC(=O)[C@H](CC(C)C)NC(=O)[C@@H]2CCCN2C(=O)[C@@H](NC(=O)[C@H](CCCNC(=N)N)NC(=O)[C@H](CCCNC(=N)N)NC(C)=O)CSSC[C@@H](C(=O)N[C@@H](CCCNC(=N)N)C(=O)N[C@@H](CCCNC(=N)N)C(N)=O)NC(=O)[C@H](C(C)C)NC(=O)[C@@H]2CCCN2C(=O)[C@H](CC(=O)O)NC(=O)[C@H](Cc2ccc(O)cc2)NC(=O)[C@H](Cc2cscn2)NC1=O (Ac-RRCPLYI[Ala(4-thiazolyl)]YDPVCRR-NH2; disulfide 3-13)
GTPase KRas
  IC50: 2270 nM
[1]
  half-life: 22 min

## CC[C@H](C)[C@@H]1NC(=O)[C@H](Cc2ccc(O)cc2)NC(=O)[C@H](CC(C)C)NC(=O)[C@@H]2CCCN2C(=O)[C@@H](NC(=O)[C@H](CCCNC(=N)N)NC(=O)[C@H](CCCNC(=N)N)NC(C)=O)CSSC[C@@H](C(=O)N[C@@H](CCCNC(=N)N)C(=O)N[C@@H](CCCNC(=N)N)C(N)=O)NC(=O)[C@H](C(C)C)NC(=O)[C@@H]2CCCN2C(=O)[C@H](CC(=O)O)NC(=O)[C@H](C(c2ccccc2)c2ccccc2)NC(=O)[C@H](CO)NC1=O
GTPase KRas
  IC50: 251 nM
[1]
  half-life: 30 min

## CC[C@H](C)[C@@H]1NC(=O)[C@H](Cc2ccc(O)cc2)NC(=O)[C@H](CC(C)C)NC(=O)[C@@H]2CCCN2C(=O)[C@@H](NC(=O)[C@H](CCCNC(=N)N)NC(=O)[C@H](CCCNC(=N)N)NC(C)=O)CSSC[C@@H](C(=O)N[C@@H](CCCNC(=N)N)C(=O)N[C@@H](CCCNC(=N)N)C(N)=O)NC(=O)[C@H](C(C)C)NC(=O)[C@@H]2CCCN2C(=O)[C@H](CC(=O)O)NC(=O)[C@H](Cc2cc(F)c(F)c(F)c2)NC(=O)[C@H](CO)NC1=O
GTPase KRas
  IC50: 193 nM
[1]
  half-life: 18 min

## CC(=O)N[C@@H](CCCNC(=N)N)C(=O)N[C@@H](CCCNC(=N)N)C(=O)N[C@H]1CSSC[C@@H](C(=O)N[C@@H](CCCNC(=N)N)C(=O)N[C@@H](CCCNC(=N)N)C(N)=O)NC(=O)[C@H](C(C)C)NC(=O)[C@@H]2CCCN2C(=O)[C@H](CC(=O)O)NC(=O)[C@H](Cc2ccc(O)cc2)NC(=O)[C@H](CO)NC(=O)[C@H](CC2CCCC2)NC(=O)[C@H](Cc2ccc(O)cc2)NC(=O)[C@H](CC(C)C)NC(=O)[C@@H]2CCCN2C1=O (Ac-RRCPLY[Ala(cPent)]SYDPVCRR-NH2; disulfide 3-13)
GTPase KRas
  IC50: > 11100 nM
[1]
  half-life: 23 min
